Experiments:
[1] = target: Wee1-like protein kinase (Homo sapiens) (UniProt P30291); assay: Inhibition of recombinant N-terminal full length GST-tagged human WEE1 expressed in baculovirus expression system at 1 uM by FRET assay relative to control
In short: (§1)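 Single-concentration screen at 1 μM in Life Technologies SelectScreen, across a 220-kinase panel. Z′-LYTE format measures phosphorylation of a labeled peptide by FRET. Results are reported as percent inhibition.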

[2] = target: Casein kinase I isoform gamma-1 (Homo sapiens) (UniProt Q9HCP0); assay: Inhibition of CK1gamma1 (unknown origin) at 1 uM by FRET assay relative to control
Casein kinase I isoform gamma-1 (Homo sapiens), sequence (Q9HCP0 whole entry, looked up, canonical isoform): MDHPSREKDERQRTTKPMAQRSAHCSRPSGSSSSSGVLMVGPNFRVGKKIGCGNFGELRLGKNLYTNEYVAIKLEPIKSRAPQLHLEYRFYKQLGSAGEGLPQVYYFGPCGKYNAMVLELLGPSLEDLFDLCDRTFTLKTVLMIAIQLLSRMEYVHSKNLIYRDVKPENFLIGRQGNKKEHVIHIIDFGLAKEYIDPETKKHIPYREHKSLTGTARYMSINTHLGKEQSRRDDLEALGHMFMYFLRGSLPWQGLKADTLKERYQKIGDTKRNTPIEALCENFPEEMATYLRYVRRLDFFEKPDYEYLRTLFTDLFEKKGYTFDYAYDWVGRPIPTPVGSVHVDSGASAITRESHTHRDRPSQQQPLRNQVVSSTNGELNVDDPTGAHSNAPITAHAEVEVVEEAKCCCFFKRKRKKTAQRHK

[3] = target: Mitogen-activated protein kinase kinase kinase kinase 5 (Homo sapiens) (UniProt Q9Y4K4); assay: Inhibition of recombinant full length His-tagged human KHS1 expressed in baculovirus expression system at 1 uM by FRET assay relative to control
[4] = target: Leucine-rich repeat serine/threonine-protein kinase 2 (Homo sapiens) (UniProt Q5S007); assay: Inhibition of recombinant GST-tagged human LRRK2 catalytic domain (970 to 2527 residues) expressed in baculovirus expression system at 1 uM by FRET assay relative to control
In short: (§2)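 Single-point screen at 1 μM compound in a 220-kinase panel run by Life Technologies (SelectScreen). Z′-LYTE format: phosphorylation of a labeled peptide substrate read by FRET. Values are reported as percent inhibition.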

[5] = target: Vascular endothelial growth factor receptor 1 (Homo sapiens) (UniProt P17948); assay: Inhibition of recombinant GST-tagged human FLT1 cytoplasmic domain expressed in baculovirus expression system at 1 uM by FRET assay relative to control; in short: as §2
[6] = target: BDNF/NT-3 growth factors receptor (Homo sapiens) (UniProt Q16620); assay: Inhibition of recombinant His-tagged human TrkB cytoplasmic domain expressed in baculovirus expression system at 1 uM by FRET assay relative to control; in short: as §1
[7] = target: Leukocyte tyrosine kinase receptor (Homo sapiens) (UniProt P29376); assay: Inhibition of recombinant GST-tagged human LTK cytoplasmic domain (440 to 864 residues) expressed in baculovirus expression system at 1 uM by FRET assay relative to control
In short: (§3)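 Part of a 220-kinase panel run at a single concentration of 1 μM. Z′-LYTE format: phosphorylation of a labelled peptide read by FRET. Values reported as percent inhibition.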

[8] = target: Serine/threonine-protein kinase PAK 4 (Homo sapiens, UniProt O96013); assay: Inhibition of recombinant GST-tagged human PAK4 catalytic domain expressed in baculovirus expression system at 1 uM by FRET assay relative to control; in short: as §2
Serine/threonine-protein kinase PAK 4, sequence (O96013 whole entry, looked up, the tested form may be a part): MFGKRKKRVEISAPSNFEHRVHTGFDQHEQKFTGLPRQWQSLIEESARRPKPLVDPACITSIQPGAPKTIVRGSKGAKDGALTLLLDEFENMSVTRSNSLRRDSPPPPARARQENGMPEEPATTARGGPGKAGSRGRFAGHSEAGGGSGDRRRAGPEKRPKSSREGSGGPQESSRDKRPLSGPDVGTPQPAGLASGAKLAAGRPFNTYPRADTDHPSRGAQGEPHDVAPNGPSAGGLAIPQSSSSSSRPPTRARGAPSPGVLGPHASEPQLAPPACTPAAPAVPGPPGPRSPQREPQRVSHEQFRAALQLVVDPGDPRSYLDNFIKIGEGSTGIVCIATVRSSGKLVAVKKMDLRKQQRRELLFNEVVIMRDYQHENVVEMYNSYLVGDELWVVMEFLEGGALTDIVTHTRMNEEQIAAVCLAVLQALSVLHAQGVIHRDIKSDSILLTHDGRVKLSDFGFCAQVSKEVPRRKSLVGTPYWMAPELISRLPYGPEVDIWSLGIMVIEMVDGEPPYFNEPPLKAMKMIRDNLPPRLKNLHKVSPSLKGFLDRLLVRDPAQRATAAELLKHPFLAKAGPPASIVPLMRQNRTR

[9] = target: Serine/threonine-protein kinase PLK3 (Homo sapiens) (UniProt Q9H4B4); assay: Inhibition of GST-tagged human PLK3 catalytic domain expressed in baculovirus expression system at 1 uM by FRET assay relative to control
Serine/threonine-protein kinase PLK3 (Homo sapiens), sequence (Q9H4B4 whole entry, looked up, the tested form may be a part): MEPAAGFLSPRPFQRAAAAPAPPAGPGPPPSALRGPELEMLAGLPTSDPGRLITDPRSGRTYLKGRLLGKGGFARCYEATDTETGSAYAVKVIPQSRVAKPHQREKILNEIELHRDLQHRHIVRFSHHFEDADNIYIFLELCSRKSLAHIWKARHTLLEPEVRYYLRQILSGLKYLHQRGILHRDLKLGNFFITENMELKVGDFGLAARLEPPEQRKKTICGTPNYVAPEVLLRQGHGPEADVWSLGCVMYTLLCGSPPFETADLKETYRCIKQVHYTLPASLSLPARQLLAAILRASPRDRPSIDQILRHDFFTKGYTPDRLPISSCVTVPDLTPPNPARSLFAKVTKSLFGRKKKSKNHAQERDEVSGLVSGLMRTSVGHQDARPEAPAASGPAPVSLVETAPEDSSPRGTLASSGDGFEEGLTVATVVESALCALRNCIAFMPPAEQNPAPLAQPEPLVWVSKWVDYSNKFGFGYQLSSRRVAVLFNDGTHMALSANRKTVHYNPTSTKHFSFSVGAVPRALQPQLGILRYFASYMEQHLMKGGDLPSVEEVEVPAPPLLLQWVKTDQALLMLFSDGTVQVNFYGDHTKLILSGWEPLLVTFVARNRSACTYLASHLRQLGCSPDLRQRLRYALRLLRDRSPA

[10] = target: Dual specificity protein kinase CLK1 (Homo sapiens) (UniProt P49759); assay: Inhibition of recombinant human GST-tagged CLK1 catalytic domain(129 to 484 residues)expressed in Escherichia coli at 1 uM by FRET assay relative to control
[11] = target: Tyrosine-protein kinase Srms (Homo sapiens) (UniProt Q9H3Y6); assay: Inhibition of recombinant full length GST-tagged human Srm cytoplasmic domain expressed in baculovirus expression system at 1 uM by FRET assay relative to control; in short: as §3
[12] = target: Mitogen-activated protein kinase kinase kinase 12 (Mus musculus) (UniProt Q60700); assay: Inhibition of DLK in CD-1 mouse DRG neuron assessed as axonal protection pre-incubated for 2 hrs before NGF deprivation for 16 to 20 hrs by Campenot chamber based fluorescence assay
In short: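 High-content imaging assay of axon degeneration, with automated quantification of axons. Protection is expressed relative to a positive control in which degeneration was not induced. EC50 was taken from dose-response curves, each point being the average of three independent assays ± SD.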

[13] = target: Rho-associated protein kinase 2 (Homo sapiens) (UniProt O75116); assay: Inhibition of recombinant N-terminal GST-tagged human ROCK2 catalytic domain (1 to 552 residues) expressed in baculovirus expression system at 1 uM by FRET assay relative to control; in short: as §1
[14] = target: Interleukin-1 receptor-associated kinase 4 (Homo sapiens) (UniProt Q9NWZ3); assay: Inhibition of recombinant full length His-tagged human IRAK4 expressed in baculovirus expression system at 1 uM by FRET relative to control
Interleukin-1 receptor-associated kinase 4 (Homo sapiens), sequence (Q9NWZ3 whole entry): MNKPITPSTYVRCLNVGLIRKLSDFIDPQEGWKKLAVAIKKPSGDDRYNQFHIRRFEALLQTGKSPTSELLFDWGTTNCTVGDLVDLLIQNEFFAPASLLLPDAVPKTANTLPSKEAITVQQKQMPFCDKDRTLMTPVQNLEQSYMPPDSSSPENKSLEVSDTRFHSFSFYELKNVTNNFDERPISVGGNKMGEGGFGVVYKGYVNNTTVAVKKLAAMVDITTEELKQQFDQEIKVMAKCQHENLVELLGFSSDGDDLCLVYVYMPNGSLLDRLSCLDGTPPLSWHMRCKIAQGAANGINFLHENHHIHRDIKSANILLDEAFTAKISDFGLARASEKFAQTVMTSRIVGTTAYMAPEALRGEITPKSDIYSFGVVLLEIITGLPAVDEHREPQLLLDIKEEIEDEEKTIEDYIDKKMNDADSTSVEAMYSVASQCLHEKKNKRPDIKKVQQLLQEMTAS

[15] = target: Serine/threonine-protein kinase 4 (Homo sapiens) (UniProt Q13043); assay: Inhibition of recombinant full length GST-tagged human MST1 expressed in baculovirus at 1 uM by FRET assay relative to control; in short: as §1
[16] = target: Dual specificity mitogen-activated protein kinase kinase 3 (Homo sapiens) (UniProt P46734); assay: Inhibition of recombinant full length GST-tagged human MEK3 expressed in baculovirus expression system at 1 uM by FRET assay relative to control; in short: as §1
Dual specificity mitogen-activated protein kinase kinase 3 (Homo sapiens), sequence (P46734 whole entry, the tested form may be a part): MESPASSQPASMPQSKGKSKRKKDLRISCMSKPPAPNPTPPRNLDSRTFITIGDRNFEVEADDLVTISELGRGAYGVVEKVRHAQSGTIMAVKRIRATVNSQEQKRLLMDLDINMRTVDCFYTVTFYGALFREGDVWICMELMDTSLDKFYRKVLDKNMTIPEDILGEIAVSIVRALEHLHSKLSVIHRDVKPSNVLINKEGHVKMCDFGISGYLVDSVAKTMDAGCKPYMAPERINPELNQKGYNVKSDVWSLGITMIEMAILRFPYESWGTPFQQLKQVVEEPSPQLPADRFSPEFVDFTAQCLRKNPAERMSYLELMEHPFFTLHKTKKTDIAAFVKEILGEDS

[17] = target: Megakaryocyte-associated tyrosine-protein kinase (Homo sapiens) (UniProt P42679); assay: Inhibition of recombinant full length His-tagged human Hyl cytoplasmic domain expressed in Escherichia coli at 1 uM by FRET relative to control
[18] = organism: Homo sapiens; assay: Binding affinity to sodium channel site 2 (unknown origin) receptor at 10 uM relative to control
In short: (§4)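 Broad radioligand-binding and enzyme screening panel covering 42 targets (biogenic amine and neuropeptide receptors, ion channels, neurotransmitter transporters, acetylcholinesterase). Single test concentration of 10 μM. Results expressed as binding relative to control, with a hit defined as >50% of control.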

[19] = target: MAP kinase-activated protein kinase 5 (Homo sapiens) (UniProt Q8IW41); assay: Inhibition of full length recombinant His-tagged human PRAK expressed in baculovirus expression system at 1 uM by FRET assay relative to control
MAP kinase-activated protein kinase 5 (Homo sapiens), sequence (Q8IW41 whole entry): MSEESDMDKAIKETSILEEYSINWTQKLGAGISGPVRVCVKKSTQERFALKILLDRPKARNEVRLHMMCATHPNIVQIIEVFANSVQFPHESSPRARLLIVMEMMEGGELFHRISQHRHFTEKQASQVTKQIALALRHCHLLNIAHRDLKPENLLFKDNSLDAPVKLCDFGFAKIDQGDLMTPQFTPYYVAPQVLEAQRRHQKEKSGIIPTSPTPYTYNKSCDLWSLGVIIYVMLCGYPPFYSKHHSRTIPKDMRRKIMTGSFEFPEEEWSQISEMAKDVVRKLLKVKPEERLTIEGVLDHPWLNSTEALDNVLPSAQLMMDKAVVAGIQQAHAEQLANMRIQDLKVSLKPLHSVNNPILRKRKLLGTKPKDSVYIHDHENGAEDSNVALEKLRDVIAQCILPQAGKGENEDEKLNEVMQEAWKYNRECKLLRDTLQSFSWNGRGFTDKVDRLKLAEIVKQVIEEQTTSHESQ

[20] = target: 3-phosphoinositide-dependent protein kinase 1 (Homo sapiens) (UniProt O15530); assay: Inhibition of recombinant full length His-tagged human PDK1 expressed in baculovirus expression system at 1 uM by FRET assay relative to control
[21] = target: Insulin receptor (Homo sapiens) (UniProt P06213); assay: Inhibition of recombinant His-tagged human InsR (1011 to 1382 residues) expressed in baculovirus expression system at 1 uM by FRET relative to control; in short: as §2
[22] = target: Protein kinase C epsilon type (Homo sapiens) (UniProt Q02156); assay: Inhibition of recombinant full length human PKCepsilon expressed in baculovirus expression system at 1 uM by FRET assay relative to control
Protein kinase C epsilon type (Homo sapiens), sequence (Q02156 whole entry, the tested form may be a part): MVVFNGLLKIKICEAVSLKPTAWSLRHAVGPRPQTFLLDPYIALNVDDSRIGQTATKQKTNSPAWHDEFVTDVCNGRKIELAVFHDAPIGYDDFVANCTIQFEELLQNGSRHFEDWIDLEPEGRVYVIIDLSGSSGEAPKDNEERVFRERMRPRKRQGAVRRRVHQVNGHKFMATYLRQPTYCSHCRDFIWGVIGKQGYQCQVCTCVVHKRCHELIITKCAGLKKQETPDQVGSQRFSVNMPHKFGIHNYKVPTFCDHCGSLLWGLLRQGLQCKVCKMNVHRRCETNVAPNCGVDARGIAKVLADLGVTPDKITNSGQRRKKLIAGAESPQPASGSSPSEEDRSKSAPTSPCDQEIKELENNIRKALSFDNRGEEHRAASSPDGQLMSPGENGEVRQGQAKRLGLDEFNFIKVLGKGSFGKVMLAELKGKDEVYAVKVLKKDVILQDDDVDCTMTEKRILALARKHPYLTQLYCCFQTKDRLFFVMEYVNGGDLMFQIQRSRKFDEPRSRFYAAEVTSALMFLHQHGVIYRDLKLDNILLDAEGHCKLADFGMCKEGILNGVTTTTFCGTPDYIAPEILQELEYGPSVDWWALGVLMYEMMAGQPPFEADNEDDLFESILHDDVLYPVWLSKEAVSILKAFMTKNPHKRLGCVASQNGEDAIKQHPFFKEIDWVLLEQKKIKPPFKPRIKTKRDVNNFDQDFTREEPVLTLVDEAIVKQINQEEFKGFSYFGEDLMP

[23] = target: Activin receptor type-2B (Homo sapiens) (UniProt Q13705); assay: Inhibition of recombinant GST-tagged human ACVR2B catalytic domain (185 to 488 residues) expressed in baculovirus expression system at 1 uM by FRET assay relative to control
Activin receptor type-2B (Homo sapiens), sequence (Q13705 whole entry, the tested form may be a part): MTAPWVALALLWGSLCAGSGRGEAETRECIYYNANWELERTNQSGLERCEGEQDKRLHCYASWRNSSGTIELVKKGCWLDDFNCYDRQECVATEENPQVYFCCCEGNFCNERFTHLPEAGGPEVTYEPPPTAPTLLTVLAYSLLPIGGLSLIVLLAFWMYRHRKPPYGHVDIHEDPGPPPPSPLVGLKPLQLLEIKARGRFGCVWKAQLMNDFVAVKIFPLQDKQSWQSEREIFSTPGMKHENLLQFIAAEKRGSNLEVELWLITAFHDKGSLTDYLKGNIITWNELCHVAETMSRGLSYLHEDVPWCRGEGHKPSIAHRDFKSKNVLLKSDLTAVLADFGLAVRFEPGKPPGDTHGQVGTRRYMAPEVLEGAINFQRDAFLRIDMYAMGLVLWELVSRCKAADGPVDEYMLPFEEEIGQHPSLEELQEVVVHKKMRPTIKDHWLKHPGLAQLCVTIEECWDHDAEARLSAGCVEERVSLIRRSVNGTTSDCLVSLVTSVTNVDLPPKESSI

[24] = target: Protein kinase C theta type (Homo sapiens) (UniProt Q04759); assay: Inhibition of PKCtheta (unknown origin) at 1 uM by FRET assay relative to control
[25] = target: Vascular endothelial growth factor receptor 3 (Homo sapiens) (UniProt P35916); assay: Inhibition of recombinant GST-tagged human FLT4 cytoplasmic domain expressed in baculovirus expression system at 1 uM by FRET assay relative to control; in short: as §2
[26] = organism: Homo sapiens; assay: Binding affinity to BZD receptor (unknown origin) at 10 uM relative to control; in short: as §4

Wee1-like protein kinase (Homo sapiens), sequence (P30291 whole entry, looked up): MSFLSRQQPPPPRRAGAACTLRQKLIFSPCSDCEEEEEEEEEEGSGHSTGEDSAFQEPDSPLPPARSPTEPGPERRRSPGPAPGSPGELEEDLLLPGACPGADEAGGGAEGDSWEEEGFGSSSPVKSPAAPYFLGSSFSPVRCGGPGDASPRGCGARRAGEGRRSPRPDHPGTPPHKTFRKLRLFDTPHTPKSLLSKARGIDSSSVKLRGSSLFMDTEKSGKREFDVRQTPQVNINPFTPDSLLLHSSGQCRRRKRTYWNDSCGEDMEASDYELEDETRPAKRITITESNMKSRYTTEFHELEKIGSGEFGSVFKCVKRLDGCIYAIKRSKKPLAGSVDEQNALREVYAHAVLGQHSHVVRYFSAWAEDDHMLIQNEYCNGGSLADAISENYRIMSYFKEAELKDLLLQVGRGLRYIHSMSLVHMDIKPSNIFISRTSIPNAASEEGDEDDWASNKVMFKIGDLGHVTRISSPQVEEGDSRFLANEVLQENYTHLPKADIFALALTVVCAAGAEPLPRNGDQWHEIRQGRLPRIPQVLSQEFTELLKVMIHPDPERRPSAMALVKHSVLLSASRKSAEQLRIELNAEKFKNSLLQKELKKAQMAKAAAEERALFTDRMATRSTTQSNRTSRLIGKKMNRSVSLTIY

Row | SMILES | inhibition [1] [%] | inhibition [2] [%] | inhibition [3] [%] | inhibition [4] [%] | inhibition [5] [%] | inhibition [6] [%] | inhibition [7] [%] | inhibition [8] [%] | inhibition [9] [%] | inhibition [10] [%] | inhibition [11] [%] | Activity [12] | inhibition [13] [%] | inhibition [14] [%] | inhibition [15] [%] | inhibition [16] [%] | inhibition [17] [%] | Activity [18] [%] | inhibition [19] [%] | inhibition [20] [%] | also measured
1 | Nc1ncc(-c2cc([C@H]3[C@@H]4CN(C5COC5)C[C@@H]43)n(CC3CC3)n2)cc1C(F)(F)F | 7.1 | 2 | 22.2 | 20.6 | -0.6 | 38.8 | 31.5 | 40.5 | 0.6 | 2.1 | 4 | Dose-dependent effect | -7.5 | 5.3 | -8.7 | -2.7 | 0.1 | > 50 | -0.8 | -2.7 | inhibition [21]: 11.9%; inhibition [22]: -5%; inhibition [23]: -2.1%; inhibition [24]: 0.3%; inhibition [25]: 44.6%; Activity [26]: > 50%
2 | CC(C)n1nc(-c2cnc(N)c(OC(F)(F)F)c2)cc1[C@H]1[C@@H]2CN(C3COC3)C[C@@H]21 | 4.9 | 8.4 | 25.1 | 15.7 | 4.8 | 44.3 | 9.8 | 69.5 | -3.8 | 1.8 | -2.5 | Dose-dependent effect | 7.2 | -1.3 | 3.5 | 3.6 | 7.5 | > 50 | 8.1 | 3.3 | inhibition [21]: 16.6%; inhibition [22]: 1.9%; inhibition [23]: -0.8%; inhibition [24]: 9.3%; inhibition [25]: 22.1%; Activity [26]: > 50%

Reference: ChEMBL document CHEMBL4118097, “Selective Inhibitors of Dual Leucine Zipper Kinase (DLK, MAP3K12) with Activity in a Model of Alzheimer's Disease” (J Med Chem, 2017)
